Screening data: PubChem, several laboratories
PP5 inh: inhibitors of human protein phosphatase 5 (PP5); P53041; purified PP5c, OMFP substrate fluorescence; inhibition, % at 6.7 µM; 320,000 tested, 0.18% active;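 active = inhibition above the campaign's mean inhibition across all tested compounds plus 3 SD, cut at about 9.5% in these data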;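 note: 0% = DMSO only and 100% = 100 µM cantharidin control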
Target sequence (P53041 whole entry, looked up): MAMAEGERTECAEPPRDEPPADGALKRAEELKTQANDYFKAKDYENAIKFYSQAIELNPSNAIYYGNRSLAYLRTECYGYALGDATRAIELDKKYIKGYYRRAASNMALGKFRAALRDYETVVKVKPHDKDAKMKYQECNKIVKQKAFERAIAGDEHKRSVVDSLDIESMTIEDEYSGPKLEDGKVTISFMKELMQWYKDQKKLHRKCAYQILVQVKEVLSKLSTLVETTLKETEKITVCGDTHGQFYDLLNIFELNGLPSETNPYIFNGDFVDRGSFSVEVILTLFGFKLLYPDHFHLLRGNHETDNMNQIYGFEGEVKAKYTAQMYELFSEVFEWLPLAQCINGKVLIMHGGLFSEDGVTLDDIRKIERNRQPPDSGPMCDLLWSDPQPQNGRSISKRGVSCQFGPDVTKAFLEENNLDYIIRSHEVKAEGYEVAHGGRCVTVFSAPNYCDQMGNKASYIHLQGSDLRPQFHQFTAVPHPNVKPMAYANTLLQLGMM
HCV NS3 hel inh: HCV NS3 helicase inhibition; AID 1800; NS3 helicase DNA unwinding, Cy5 molecular beacon fluorescence; 290,000 tested, 0.56% active; inhibition, % at 10.9 µM;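 active = inhibition above the mean of all tested compounds plus 3 SD, set per campaign, cut at about 35% in these data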;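 note: 0% = DMSO wells and 100% = thioflavine S control wells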
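Compound dosing – single dose, 10.9 µM nominal final, DMSO 0.8% final · System – NS3 helicase fragment of HCV · Buffer or medium – MOPS pH 6.5, MgCl2, DTT, Tween20, BSA · Signal – Cy5 beacon fluorescence read at start and 1 h · Also added – annealed dual-labelled DNA beacon duplex, ATP-started · Schedule – 1 h at 25 °C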
HIF act: HIF pathway transcriptional activation; U2OS HRE-luciferase reporter, luminescence; normalized: DMSO 0%, desferrioxamine 100%; activation, % at 7.5 µM (by protocol); 300,000 tested, 0.32% active;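 active = mean activation of at least 10% of the iron chelator positive control signal, with at least half of replicates also reaching 10%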
PP1 counter: PP1-alpha (human) inhibition in PP5 counter-screen; P62136; purified PP1alpha, OMFP fluorescence; inhibition, % at 6.7 µM; 320,000 tested, 0.9% active; AID 2235;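 active = inhibition above the mean inhibition of all tested compounds plus 3 SD, computed separately for each screening campaign, cut at about 15% in these data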
FID counter: fluorescent intercalator displacement, NS3 helicase counter-screen | DNA fluorescent intercalator displacement, fluorescence | inhibition, % at 7.9 µM | 290,000 tested, 0.17% active; in the data active = inhibition above about 37%;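 note: 0% = vehicle and 100% = reference compound; higher means more ethidium bromide displaced from hairpin DNA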
Active calls of the source: *; . = no result shown. Sampled rows, rich in hits. Any-hit rate of the full collection: about 1.9%.

SMILES	PP5 inh	HCV NS3 hel inh	HIF act	PP1 counter	FID counter
CCc1ccc2[nH]c(=O)c(C3C(C#N)=C(N)Oc4c3ccc3cccnc43)cc2c1 (stereo not given)	1	17	3	23*	-54
Oc1ccccc1N=Nc1ccccc1O	.	-3	202*	.	8
COc1ccc(-c2nc3c(c(=O)[nH]c(=O)n3Cc3ccccc3)n2Cc2ccccc2)cc1	1	0	-1	16*	-1
CCS(=O)(=O)c1ccc(OC)c(N=Nc2ccc(O)c3ncccc23)c1	2	0	0	15*	-2
COc1ccc(Cc2nnc3sc(SCC(=O)Nc4ccccc4)nn3c2=O)cc1OC	0	.	0	-3	.
CCCCC[C@H](O)/C=C/[C@@H]1[C@@H](C/C=C\CCCC(=O)O)[C@@H](O)C[C@H]1O	1	14	0	-2	-43
C#CCOCCOCCOCCNc1nc(N2CCN(C(=O)CCCCCCCCCCNC(=O)[C@H](CO)n3cc(CCCSC)nn3)CC2)nc(N2CCN(C(=O)CCCCCCCCCCNC(=O)[C@@H]([C@H](C)O)n3cc(C)nn3)CC2)n1	2	.	.	31*	.
COc1ccc(CC(NC(C)=O)C(=O)NC2CCN(C(=O)Nc3ccc(Cl)cc3)CC2)cc1OC (stereo not given)	1	2	37*	-1	-11
CC(CCc1ccccc1)NC(=O)CNC(=O)c1cccs1 (stereo not given)	0	2	0	-1	-7
Cc1cc(N2C(=O)C(O)=C(C(=O)c3cc4ccccc4o3)C2c2ccc(Cl)cc2)no1 (stereo not given)	4	32	0	29*	-37
COc1ccc([N+](=O)[O-])cc1NC(=O)COC(C)=O	2	-1	1	-2	0
Cc1ccc(C)c(N2CCN(C(=O)CCCN3C(=S)NC(C)(C)CC3C)CC2)c1 (stereo not given)	-1	-15	-1	1	-35
O=C(Nc1ccc(C2=NCCN2)cc1)c1ccc(C(=O)Nc2ccc(C3=NCCN3)cc2)c(Cl)c1	-3	-61	1	5	37*
O=C(O)c1ccccc1-c1nc(-c2ccccc2)c(-c2ccccc2)[nH]1	3	8	1	-1	-10
O=C(N/N=C/C(Br)=C\c1ccccc1)c1n[nH]c2c1CCC2	-1	6	12*	8	-7
C=CCNc1nc2ccccc2nc1NS(=O)(=O)c1ccc(Br)cc1	1	10	1	1	-31
FC(F)(F)c1ccc(C2[C@H]3CN(Cc4cccnc4)[C@H](c4ccccc4)C34CC2(c2ccccc2)C4)cc1 (stereo not given in full)	3	.	-1	16*	.
O=C(N/N=C/c1cc(Br)cc(Br)c1O)c1ccncc1	1	14	13*	0	-7
CC(C)COc1ccc(C(=O)NC(CC(C)C)C(=O)O)cc1 (stereo not given)	0	4	0	-4	-16
CC(C)(C)NC(=O)CN(Cc1cccs1)C(=O)CNS(=O)(=O)c1ccc(F)cc1	0	1	1	-5	-8
Cc1nc(CCNC(=O)c2cc(COc3ccc(F)cc3Cl)on2)sc1C	3	0	0	5	-28
COCCCn1c(=S)[nH]c2sc3c(c2c1=O)CCCC3	0	11	0	1	-26
CCCc1cc(=O)n2[nH]c(C)c(-c3ccccc3)c2n1	-2	1	0	0	-2
Cc1occc1-c1nnc(SCC(=O)c2ccc(F)cc2)n1Cc1ccco1	0	29	0	-2	-28
CCCn1c(SCC(=O)N2CCc3ccccc3C2)nc2c1c(=O)n(C)c(=O)n2C	1	2	735*	2	-26
SMILES	PP5 inh	HCV NS3 hel inh	HIF act	PP1 counter	FID counter
C#CCOCCOCCOCCNc1nc(N2CCN(C(=O)[C@H](CCCCN)n3cc([C@@H](N)CO)nn3)CC2)nc(N2CCN(C(=O)[C@H](Cc3ccc(O)cc3)n3cc([C@@H](N)CC(C)C)nn3)CC2)n1	4	-62	0	0	54*
CCOC(=O)CNC(=O)CSc1nnc(Cn2cnc3ccccc32)n1C	2	2	12*	-1	2
COc1cc2[nH]c(=O)c(C(=O)NCc3ccccc3Cl)c(O)c2cc1OC	.	2	-1	.	-2
Cc1ccc(N=C2CCCN2Cc2ccccc2)c(C#N)c1	0	4	1	5	-4
Cc1ccc(CN2C(=O)C(CC(C)C)Nc3ncnc(N4CCN(c5ccccn5)CC4)c32)cc1 (stereo not given)	2	.	1	7	.
O=C(Nc1nnc(-c2ccccn2)o1)c1cccc(Br)c1	1	-2	0	15*	-5
C#CCOCCOCCOCCNc1nc(N2CCN(C(=O)[C@H](CCCCN)n3cc([C@@H](N)C(C)CC)nn3)CC2)nc(N2CCN(C(=O)[C@H](Cc3cc4ccccc4[nH]3)n3cc([C@@H](N)CC(C)C)nn3)CC2)n1 (stereo not given in full)	1	-49	2	13	48*
C#CCOCCOCCOCCNc1nc(N2CCN(C(=O)[C@H]([C@@H](C)CC)n3cc(CCCN=C(N)N)nn3)CC2)nc(N2CCN(C(=O)[C@H]([C@@H](C)CC)n3cc(CCCN=C(N)N)nn3)CC2)n1	.	-81	0	.	43*
Fc1cccc(Cl)c1CNc1ccc(N2CCCC2)cc1	3	2	0	17*	1
COc1ccccc1-c1nnc(SCC(=O)c2ccc(C3CCCCC3)cc2)n1Cc1ccco1	1	4	-1	17*	-34
CN(Cc1c(C(=O)N/N=C/c2cccs2)nnn1-c1nonc1N)c1ccccc1	4	-10	0	7	-28
COc1ccc(Nc2cc(C(=O)NCCCOC(C)C)c3ccccc3n2)c(OC)c1	4	-24	0	-1	-19
COc1cccc(NC(=O)c2nnn(CC(=O)Nc3cc(C)cc(C)c3)c2N)c1	4	-10	-1	5	-12
CC[N+](CC)(CC)CCOc1ccc(/C=C/c2ccccc2)cc1	-1	.	.	-1	.
O=C(Nc1ccc([N+](=O)[O-])cc1)Nc1ccc(OC(F)F)c(Cl)c1	9	9	.	17*	17
Cc1cc(NC(=O)CSc2nc3ccccc3c(=O)n2-c2ccccc2)no1	4	2	-26	0	-1
CCCOc1cccc(C2C(C(=O)c3ccco3)=C(O)C(=O)N2CCN(CC)CC)c1 (stereo not given)	0	-1	0	8	3
CC(C)c1ccc(N(CC(=O)NCc2ccco2)C(=O)CCC(=O)Nc2ccccn2)cc1	2	-3	-1	-1	-40
CCc1nnc(NC(=O)C2Cc3ccccc3CN2S(=O)(=O)c2c(C)c(C)cc(C)c2C)s1 (stereo not given)	4	-4	1	17*	-9
Cc1ccc(CNC(=O)CS(=O)Cc2nc(-c3ccccc3F)oc2C)cc1 (stereo not given)	-2	3	0	0	-59
COCCN1C(=O)C(O)=C(C(=O)c2ccco2)C1c1cccc(Oc2ccccc2)c1 (stereo not given)	1	30	0	25*	-46
COc1cccc(N=Nc2c(N)[nH]n3c(=O)cc(-c4ccccc4)nc23)c1	3	14	0	0	-1
COc1ccccc1/C=C(/CC(=O)NCc1ccccc1)c1nc2ccccc2s1	1	12	-1	5	-17
O=C(N/N=C(\c1ccccc1)c1cccnc1)c1cccc(F)c1	0	6	89*	1	-23
Nc1ccc(C(=O)NNC(=O)C2COc3ccccc3O2)cc1[N+](=O)[O-] (stereo not given)	-2	.	1	-5	.
